From ChEMBL document CHEMBL4431355, “Design and synthesis of benzylpiperidine inhibitors targeting the menin-MLL1 interface” (Bioorg Med Chem Lett, 2016)

Experiments:
[1] = target: T1, Menin/Histone-lysine N-methyltransferase MLL (Homo sapiens) (UniProt O00255+Q03164); assay: Inhibition of human recombinant full length menin/MLL1 (unknown origin) interaction using Ac-SRWRFPARPGTGRR-Ahx-Ahx-K-FAM as substrate at 20 uM after 15 mins by fluorescence polarization binding assay; format: protein assay
[2] = target: Menin/Histone-lysine N-methyltransferase MLL (Homo sapiens, UniProt O00255); assay: Inhibition of human recombinant full length menin/MLL1 (unknown origin) interaction using Ac-SRWRFPARPGTGRR-Ahx-Ahx-K-FAM as substrate after 15 mins by fluorescence polarization binding assay; format: protein assay
[3] = system: K562; assay: Antiproliferative activity against human K562 cells after 7 days by MTS assay; format: functional, cell-based; conditions: K562, 168 h
In short: (§1)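 Cells exposed to compounds for 7 days in a proliferation assay. IC50 is given as mean ± SD of triplicate determinations. K562 cells were tested up to 20 μM.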

[4] = system: MV4-11; assay: Antiproliferative activity against human MV4-11 cells expressing MLL-AF4 after 7 days by MTS assay; format: functional, cell-based; conditions: for IC50: MV4-11, 168 h; in short: as §1
[5] = target: T1, Menin/Histone-lysine N-methyltransferase MLL (Homo sapiens); assay: Inhibition of menin/MLL1 interaction in human MV4-11 cells assessed as reduction in HOXA9 mRNA level after 6 days by qRT-PCR analysis; format: cell-based
In short: (§2)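 MV-4-11 cells incubated with compound for 6 days. HOXA9 expression measured by quantitative real-time PCR, normalized to β-actin and expressed relative to DMSO-treated cells. Triplicate means ± SD; experiment repeated 3 times.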

[6] = target: T1, Menin/Histone-lysine N-methyltransferase MLL (Homo sapiens); assay: Inhibition of menin/MLL1 interaction in human MV4-11 cells assessed as reduction in HOXA9 mRNA level at 10 uM after 6 days by qRT-PCR analysis relative to control; format: cell-based; in short: as §2

Sequence of Menin/Histone-lysine N-methyltransferase MLL (O00255 whole entry): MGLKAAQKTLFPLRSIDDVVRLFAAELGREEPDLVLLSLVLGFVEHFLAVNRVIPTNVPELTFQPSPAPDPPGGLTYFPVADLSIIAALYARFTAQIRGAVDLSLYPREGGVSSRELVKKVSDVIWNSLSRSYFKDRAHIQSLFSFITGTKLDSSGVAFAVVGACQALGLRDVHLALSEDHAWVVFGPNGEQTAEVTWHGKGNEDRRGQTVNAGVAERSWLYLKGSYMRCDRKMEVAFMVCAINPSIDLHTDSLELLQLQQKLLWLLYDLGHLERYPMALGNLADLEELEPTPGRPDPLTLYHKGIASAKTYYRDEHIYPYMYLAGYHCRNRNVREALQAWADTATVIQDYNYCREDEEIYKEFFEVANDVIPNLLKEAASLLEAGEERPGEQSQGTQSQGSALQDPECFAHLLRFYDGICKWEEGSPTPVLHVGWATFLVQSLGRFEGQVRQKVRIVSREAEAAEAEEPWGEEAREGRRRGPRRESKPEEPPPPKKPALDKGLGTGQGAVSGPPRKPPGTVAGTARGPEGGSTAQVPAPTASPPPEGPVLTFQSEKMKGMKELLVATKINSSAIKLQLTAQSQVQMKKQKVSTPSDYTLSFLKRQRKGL
Sequence of Menin/Histone-lysine N-methyltransferase MLL (Q03164 1-2718 partner limits assumed): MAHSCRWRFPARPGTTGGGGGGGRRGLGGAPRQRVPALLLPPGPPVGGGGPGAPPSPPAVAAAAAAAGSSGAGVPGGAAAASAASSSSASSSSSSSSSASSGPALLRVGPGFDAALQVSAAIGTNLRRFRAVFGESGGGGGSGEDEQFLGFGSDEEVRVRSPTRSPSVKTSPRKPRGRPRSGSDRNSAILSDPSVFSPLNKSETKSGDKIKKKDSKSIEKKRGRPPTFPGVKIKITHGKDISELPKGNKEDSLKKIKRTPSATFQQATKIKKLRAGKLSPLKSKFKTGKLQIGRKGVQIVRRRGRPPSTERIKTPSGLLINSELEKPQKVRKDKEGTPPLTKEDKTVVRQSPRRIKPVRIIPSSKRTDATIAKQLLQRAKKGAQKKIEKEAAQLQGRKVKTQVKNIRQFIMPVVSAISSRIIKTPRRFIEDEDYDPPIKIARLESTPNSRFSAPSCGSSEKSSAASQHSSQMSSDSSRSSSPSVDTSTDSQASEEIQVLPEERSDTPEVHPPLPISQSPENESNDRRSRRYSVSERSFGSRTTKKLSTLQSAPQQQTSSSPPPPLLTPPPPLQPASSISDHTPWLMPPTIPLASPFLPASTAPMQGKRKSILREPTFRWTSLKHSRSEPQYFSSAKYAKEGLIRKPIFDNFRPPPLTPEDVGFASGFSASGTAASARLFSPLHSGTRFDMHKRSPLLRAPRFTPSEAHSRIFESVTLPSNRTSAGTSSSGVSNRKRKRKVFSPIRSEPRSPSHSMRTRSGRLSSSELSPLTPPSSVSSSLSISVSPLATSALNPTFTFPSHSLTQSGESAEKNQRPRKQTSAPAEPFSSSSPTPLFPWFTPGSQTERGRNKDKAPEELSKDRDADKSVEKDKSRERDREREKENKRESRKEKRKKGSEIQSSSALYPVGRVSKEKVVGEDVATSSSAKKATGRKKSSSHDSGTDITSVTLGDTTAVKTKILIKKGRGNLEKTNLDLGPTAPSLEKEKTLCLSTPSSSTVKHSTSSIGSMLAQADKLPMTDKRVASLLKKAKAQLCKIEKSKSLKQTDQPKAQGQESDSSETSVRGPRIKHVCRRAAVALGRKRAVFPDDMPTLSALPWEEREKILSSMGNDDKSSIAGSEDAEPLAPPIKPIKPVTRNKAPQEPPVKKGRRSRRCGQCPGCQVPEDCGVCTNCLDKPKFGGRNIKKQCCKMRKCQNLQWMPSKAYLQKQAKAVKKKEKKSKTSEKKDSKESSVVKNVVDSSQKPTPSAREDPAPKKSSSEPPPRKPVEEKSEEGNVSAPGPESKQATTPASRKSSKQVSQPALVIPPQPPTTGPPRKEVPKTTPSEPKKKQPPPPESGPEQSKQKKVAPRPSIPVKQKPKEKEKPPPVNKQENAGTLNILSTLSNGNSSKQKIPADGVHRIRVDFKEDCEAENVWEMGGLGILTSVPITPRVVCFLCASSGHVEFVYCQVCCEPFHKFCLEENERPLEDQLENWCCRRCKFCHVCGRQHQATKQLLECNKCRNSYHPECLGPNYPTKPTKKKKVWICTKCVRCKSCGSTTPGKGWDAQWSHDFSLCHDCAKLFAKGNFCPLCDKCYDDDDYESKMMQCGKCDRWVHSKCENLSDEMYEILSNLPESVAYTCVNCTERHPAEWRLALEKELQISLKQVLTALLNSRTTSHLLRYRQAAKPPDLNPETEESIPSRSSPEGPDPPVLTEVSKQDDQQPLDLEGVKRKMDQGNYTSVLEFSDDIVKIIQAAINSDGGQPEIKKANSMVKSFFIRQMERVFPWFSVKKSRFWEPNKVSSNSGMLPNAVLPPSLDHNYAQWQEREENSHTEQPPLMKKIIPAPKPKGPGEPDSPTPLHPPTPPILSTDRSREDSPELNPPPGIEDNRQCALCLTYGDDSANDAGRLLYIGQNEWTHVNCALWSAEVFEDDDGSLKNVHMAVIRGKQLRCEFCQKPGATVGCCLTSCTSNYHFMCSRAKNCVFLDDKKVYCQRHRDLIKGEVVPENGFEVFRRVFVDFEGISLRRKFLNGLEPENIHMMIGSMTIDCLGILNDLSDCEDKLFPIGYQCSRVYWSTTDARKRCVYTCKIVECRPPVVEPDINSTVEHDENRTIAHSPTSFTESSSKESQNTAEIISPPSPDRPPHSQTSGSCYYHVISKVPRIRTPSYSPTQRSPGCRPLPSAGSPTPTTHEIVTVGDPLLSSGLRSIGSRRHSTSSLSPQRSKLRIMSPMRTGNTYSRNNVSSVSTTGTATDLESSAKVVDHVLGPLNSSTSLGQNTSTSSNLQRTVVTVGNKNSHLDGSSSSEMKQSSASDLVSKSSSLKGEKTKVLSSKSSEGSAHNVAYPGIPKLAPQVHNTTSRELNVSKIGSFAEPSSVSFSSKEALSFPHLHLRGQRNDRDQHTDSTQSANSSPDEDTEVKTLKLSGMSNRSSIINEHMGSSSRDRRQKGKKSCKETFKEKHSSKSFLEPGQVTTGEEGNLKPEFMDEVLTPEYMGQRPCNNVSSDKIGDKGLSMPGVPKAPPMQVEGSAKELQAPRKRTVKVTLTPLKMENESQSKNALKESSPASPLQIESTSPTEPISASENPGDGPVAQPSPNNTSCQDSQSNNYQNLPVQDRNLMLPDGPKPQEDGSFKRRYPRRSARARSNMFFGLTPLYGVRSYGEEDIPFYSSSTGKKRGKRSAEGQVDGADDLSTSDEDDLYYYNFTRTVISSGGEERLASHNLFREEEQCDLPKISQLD
Sequence of Menin/Histone-lysine N-methyltransferase MLL (Q03164 2719-3969 partner limits assumed): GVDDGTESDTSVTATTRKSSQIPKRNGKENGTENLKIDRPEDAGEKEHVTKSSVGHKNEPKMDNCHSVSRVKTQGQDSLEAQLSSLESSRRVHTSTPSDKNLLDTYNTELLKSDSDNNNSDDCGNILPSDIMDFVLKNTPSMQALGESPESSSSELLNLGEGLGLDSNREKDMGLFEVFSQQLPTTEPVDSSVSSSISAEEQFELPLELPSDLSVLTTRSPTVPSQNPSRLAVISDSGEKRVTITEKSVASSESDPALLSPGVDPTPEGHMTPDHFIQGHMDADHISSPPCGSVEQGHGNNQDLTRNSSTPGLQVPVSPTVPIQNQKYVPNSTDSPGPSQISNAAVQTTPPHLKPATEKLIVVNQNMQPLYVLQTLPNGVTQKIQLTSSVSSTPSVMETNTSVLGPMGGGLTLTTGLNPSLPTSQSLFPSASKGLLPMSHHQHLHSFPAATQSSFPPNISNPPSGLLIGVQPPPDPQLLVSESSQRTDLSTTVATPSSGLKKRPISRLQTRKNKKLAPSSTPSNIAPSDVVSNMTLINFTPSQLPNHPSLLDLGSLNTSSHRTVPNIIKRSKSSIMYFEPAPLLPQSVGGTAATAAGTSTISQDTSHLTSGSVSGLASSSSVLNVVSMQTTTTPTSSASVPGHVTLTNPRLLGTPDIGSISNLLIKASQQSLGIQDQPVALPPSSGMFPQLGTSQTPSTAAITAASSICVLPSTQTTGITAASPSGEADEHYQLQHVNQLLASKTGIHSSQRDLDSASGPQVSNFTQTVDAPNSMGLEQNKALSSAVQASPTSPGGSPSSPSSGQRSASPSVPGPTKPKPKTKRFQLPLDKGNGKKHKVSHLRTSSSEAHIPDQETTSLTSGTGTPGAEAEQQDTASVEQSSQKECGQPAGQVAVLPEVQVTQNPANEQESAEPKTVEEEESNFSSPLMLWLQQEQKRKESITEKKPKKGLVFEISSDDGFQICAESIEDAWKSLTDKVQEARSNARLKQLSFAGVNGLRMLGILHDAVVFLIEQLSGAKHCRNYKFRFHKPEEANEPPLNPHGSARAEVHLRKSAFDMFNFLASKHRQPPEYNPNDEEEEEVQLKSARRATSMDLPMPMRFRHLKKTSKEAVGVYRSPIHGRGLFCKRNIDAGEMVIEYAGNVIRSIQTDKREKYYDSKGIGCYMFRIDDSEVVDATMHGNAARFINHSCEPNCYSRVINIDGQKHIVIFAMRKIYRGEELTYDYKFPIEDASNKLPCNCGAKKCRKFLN
T1 sequence (O00255 whole entry): as the sequence (O00255 whole entry) above
T1 sequence (Q03164 1-2718 partner limits assumed): as the sequence (Q03164 1-2718 partner limits assumed) above
T1 sequence (Q03164 2719-3969 partner limits assumed): as the sequence (Q03164 2719-3969 partner limits assumed) above

| IC50 [2] [nM] | IC50 [3] [nM] | IC50 [4] [nM] | SMILES | other results |
| --- | --- | --- | --- | --- |
|  |  |  | FC(F)(F)Cc1cc2c(NC3CCN(Cc4cccc5ccccc45)CC3)ncnc2s1 | inhibition [1]: 2.4% |
| 7350 |  |  | CN(C)CCCOc1cccc(CN2CCC(Nc3ncnc4sc(CC(F)(F)F)cc34)CC2)c1 |  |
| 1800 |  |  | FC(F)(F)Cc1cc2c(NC3CCN(CCc4ccccc4)CC3)ncnc2s1 |  |
| 430 | 9120 | 1020 | N#Cc1ccc(OCCCN2CCN(c3ncnc4sc(CC(F)(F)F)cc34)CC2)cc1 | Activity [4]: Dose-dependent effect |
| > 20000 |  |  | N#Cc1ccc(OCCN2CCN(c3ncnc4sc(CC(F)(F)F)cc34)CC2)cc1 |  |
|  |  |  | FC(F)(F)Cc1cc2c(NC3CCN(Cc4ccc(C(F)(F)F)cc4)CC3)ncnc2s1 | inhibition [1]: -2.5% |
| 220 | > 20000 | 790 | FC(F)(F)Cc1cc2c(NC3CCN(Cc4ccsc4)CC3)ncnc2s1 | inhibition [5]: Dose-dependent effect; Activity [4]: Dose-dependent effect; inhibition [6]: 70% |
| 13400 |  |  | FC(F)(F)Cc1cc2c(NC3CCN(Cc4cccc(OC5CCNCC5)c4)CC3)ncnc2s1 |  |
| 5670 |  |  | CCCN1CCC(Nc2ncnc3sc(CC(F)(F)F)cc23)CC1 |  |
| 1220 | > 20000 | 4150 | NCCOc1cccc(CN2CCC(Nc3ncnc4sc(CC(F)(F)F)cc34)CC2)c1 |  |
| 2000 | > 20000 | 6320 | Fc1ccc(CN2CCC(Nc3ncnc4sc(CC(F)(F)F)cc34)CC2)cc1 |  |
|  |  |  | FC(F)(F)Cc1cc2c(NC3CCN(Cc4ccc5ccccc5c4)CC3)ncnc2s1 | inhibition [1]: 15.6% |
| 1260 |  |  | Nc1cccc(CN2CCC(Nc3ncnc4sc(CC(F)(F)F)cc34)CC2)c1 |  |
| 640 | > 20000 | 2420 | COc1ccc(CN2CCC(Nc3ncnc4sc(CC(F)(F)F)cc34)CC2)cc1 |  |
| 2350 |  |  | CN1CCC(Oc2cccc(CN3CCC(Nc4ncnc5sc(CC(F)(F)F)cc45)CC3)c2)CC1 |  |
| > 20000 |  |  | N#Cc1ccc(NCCN2CCN(c3ncnc4sc(CC(F)(F)F)cc34)CC2)cc1 |  |
| 1540 | > 20000 | 2690 | N#Cc1ccc(NCCCN2CCN(c3ncnc4sc(CC(F)(F)F)cc34)CC2)cc1 |  |
| 3800 |  |  | Cc1cccc(CN2CCC(CNc3ncnc4sc(CC(F)(F)F)cc34)CC2)c1 |  |
|  |  |  | N#Cc1ccc(CN2CCC(Nc3ncnc4sc(CC(F)(F)F)cc34)CC2)cc1 | inhibition [1]: 25% |

| IC50 [2] [nM] | IC50 [3] [nM] | IC50 [4] [nM] | SMILES | other results |
| --- | --- | --- | --- | --- |
| 470 | > 20000 | 1020 | FC(F)(F)Cc1cc2c(NC3CCN(Cc4ccccc4)CC3)ncnc2s1 | Activity [4]: Dose-dependent effect |
|  |  |  | FC(F)(F)Cc1cc2c(Nc3ccc(Cc4ccccc4)cc3)ncnc2s1 | inhibition [1]: 2% |
|  | > 20000 | 640 | CC1(C)CN=C(N2CCN(c3ncnc4sc(CC(F)(F)F)cc34)CC2)S1 |  |
| 770 | > 20000 | 6490 | FC(F)(F)Cc1cc2c(NC3CCN(CC4CC4)CC3)ncnc2s1 |  |
| 4690 |  |  | FC(F)(F)Cc1cc2c(NC3CCN(Cc4ccco4)CC3)ncnc2s1 |  |
| 2240 | > 20000 | 2330 | FC(F)(F)Cc1cc2c(NCC3CCN(Cc4ccccc4)CC3)ncnc2s1 |  |
| 1170 | > 20000 | 2980 | Fc1ccc(CN2CCC(CNc3ncnc4sc(CC(F)(F)F)cc34)CC2)cc1 |  |
| 32800 |  |  | FC(F)(F)Cc1cc2c(NC3CCNCC3)ncnc2s1 |  |
| 780 | > 20000 | 3490 | CN(C)CCOc1cccc(CN2CCC(Nc3ncnc4sc(CC(F)(F)F)cc34)CC2)c1 |  |
|  |  |  | N#Cc1ccc(CN2CCC(CNc3ncnc4sc(CC(F)(F)F)cc34)CC2)cc1 | inhibition [1]: 33.4% |
| 670 | > 20000 | 390 | NCCCOc1cccc(CN2CCC(Nc3ncnc4sc(CC(F)(F)F)cc34)CC2)c1 | inhibition [5]: Dose-dependent effect; Activity [4]: Dose-dependent effect |
|  |  |  | FC(F)(F)Cc1cc2c(NCC3CCN(Cc4ccc(C(F)(F)F)cc4)CC3)ncnc2s1 | inhibition [1]: 18.5% |
|  |  |  | O=[N+]([O-])c1cccc(CN2CCC(Nc3ncnc4sc(CC(F)(F)F)cc34)CC2)c1 | inhibition [1]: 43% |
| 2700 |  |  | FC(F)(F)Cc1cc2c(NC3CCN(Cc4ccncc4)CC3)ncnc2s1 |  |
| 1070 | > 20000 | 1280 | COc1ccc(CN2CCC(CNc3ncnc4sc(CC(F)(F)F)cc34)CC2)cc1 |  |
|  |  |  | FC(F)(F)Cc1cc2c(NC3CCN(Cc4ccc(-c5ccccc5)cc4)CC3)ncnc2s1 | inhibition [1]: 4.6% |
| 1120 | 9510 | 1650 | CNCCCOc1cccc(CN2CCC(Nc3ncnc4sc(CC(F)(F)F)cc34)CC2)c1 |  |
|  |  |  | C#CCN1CCC(Nc2ncnc3sc(CC(F)(F)F)cc23)CC1 | inhibition [1]: 31.3% |
